ChEMBL document CHEMBL5046273, “Development of a Novel, Small-Molecule Brain-Penetrant Histone Deacetylase Inhibitor That Enhances Spatial Memory Formation in Mice” (J Med Chem, 2022)
Activity calls are given as the source filed them. The calls are words filed in the database; no cut-off is given here.

Legend:
Histone deacetylase 3 = Histone deacetylase 3 (Homo sapiens, UniProt O15379); test: Inhibition of HDAC3 in human DU-145 cells assessed as increase in histone H3 acetylation after 24 hrs by immunofluorescence microscopy; format: cell-based
Chain of Histone deacetylase 3 (O15379 whole entry): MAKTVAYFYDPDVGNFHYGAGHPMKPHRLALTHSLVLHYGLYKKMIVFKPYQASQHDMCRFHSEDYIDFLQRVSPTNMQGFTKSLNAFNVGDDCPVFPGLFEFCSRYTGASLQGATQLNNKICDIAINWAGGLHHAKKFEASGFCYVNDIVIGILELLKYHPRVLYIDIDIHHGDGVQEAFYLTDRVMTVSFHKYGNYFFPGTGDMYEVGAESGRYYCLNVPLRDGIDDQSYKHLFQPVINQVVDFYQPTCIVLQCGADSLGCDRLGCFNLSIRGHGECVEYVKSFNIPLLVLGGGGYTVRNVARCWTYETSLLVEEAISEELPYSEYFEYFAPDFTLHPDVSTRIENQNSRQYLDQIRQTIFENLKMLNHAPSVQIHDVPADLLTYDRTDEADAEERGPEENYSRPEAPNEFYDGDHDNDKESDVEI

[1] = Half life in Swiss Webster mouse blood at 40 mg/kg, ip by LC-MS/MS analysis; format: ADME, organism-based; conditions: in vivo
Method in brief: (§1)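 Single i.p. dose of 40 mg/kg in Swiss Webster mice; blood, brain and liver taken at several time points. Tissues homogenized in acetonitrile, centrifuged, spin-filtered, dried and reconstituted, with 4,5-diphenylimidazole as instrument standard. Quantified by LC–MS/MS on a C18 column with a formic acid/MeCN gradient. Mean ± SD (n = 4), fitted to a two-compartment PK model.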

Mus musculus [2] = test: Cognitive enhancing effect in C57BL/6 mouse assessed as enhanced object recognition memory consolidation at 20 to 40 mg/kg, ip measured after 48 hrs; format: functional, organism-based; conditions: dose 20-40 mg/kg
Method in brief: (§2)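 Male C57BL/6 mice trained to 30 s of total exploration of two identical objects (20 min maximum). Immediately afterwards they received one i.p. injection at 5 mL/kg in 100% DMSO (20, 30 or 40 mg/kg); vehicle DMSO, NaBu 600 mg/kg in saline. Object placement (moved object) tested at 24 h and object recognition (novel object) at 48 h. Time with that object compared to chance (15 s) by one-sample t-test.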

[3] = Elimination rate in Swiss Webster mouse brain at 40 mg/kg, ip by LC-MS/MS analysis; format: ADME, organism-based; method in brief: as §1
Mus musculus [4] = test: Cognitive enhancing effect in C57BL/6 mouse assessed as enhanced spatial memory at 20 to 40 mg/kg, ip measured after 24 hrs; format: functional, organism-based; conditions: dose 20-40 mg/kg; method in brief: as §2
[5] = molecular target: T1, Histone deacetylase (Homo sapiens) (UniProt Q13547+O15379+Q9UBN7+Q92769+Q9UQL6+Q8WUI4+Q9BY41+Q96DB2+P56524+Q9UKV0+Q969S8); test: Inhibition of HDAC in human DU-145 cells assessed as increase in histone H3 acetylation at 50 to 100 uM after 24 hrs by immunofluorescence microscopy; format: cell-based; conditions: dose 50-100 µM
Method in brief: (§3)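 Cells were fixed in 4% PFA and permeabilized in TBS-T/BSA. Staining used anti-acetyl-H3 (Lys9/Lys14) at 1:2000, an AlexaFluor 488 secondary and DAPI. At least five random fields were imaged by fluorescence microscopy; three independent experiments.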

[6] = AUC in Swiss Webster mouse brain at 40 mg/kg, ip by LC-MS/MS analysis; format: ADME, organism-based; set-up: dose 40 mg/kg; conditions: in vivo; method in brief: as §1
[7] = Cmax in Swiss Webster mouse liver at 40 mg/kg, ip by LC-MS/MS analysis; format: ADME, organism-based; set-up: route intraperitoneal, dose 40 mg/kg; method in brief: as §1
[8] = Tmax in Swiss Webster mouse blood at 40 mg/kg, ip by LC-MS/MS analysis; format: ADME, organism-based; method in brief: as §1
[9] = molecular target: T1, Histone deacetylase (Homo sapiens); test: Inhibition of HDAC in human DU-145 cells assessed as increase in histone H3 acetylation after 24 hrs by immunofluorescence microscopy; format: cell-based; method in brief: as §3
[10] = Drug uptake in BALB/c mouse blood at 40 mg/kg, ip measured upto 60 mins by mass spectroscopy analysis; format: ADME, organism-based; conditions: in vivo, 1 h
Method in brief: (§4)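 BALB/c mice received 40 mg/kg i.p. Retro-orbital blood was collected under isoflurane, then liver and whole brain after CO2 euthanasia, at 10, 30 and 60 min. Acetonitrile extracts were spin-filtered with 4,5-diphenylimidazole as instrument standard and analysed by LC–MS/MS.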

[11] = AUC in Swiss Webster mouse blood at 40 mg/kg, ip by LC-MS/MS analysis; format: ADME, organism-based; set-up: dose 40 mg/kg; method in brief: as §1
DU-145 [12] = test: Cytotoxicity against human DU-145 cells assessed as reduction in cell viability at 50 uM incubated for 48 hrs by MTT assay; format: functional
Method in brief: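 DU145 cells in DMEM with 10% FBS were seeded at 14 000 cells/well and allowed to adhere for 24 h. Test agents were diluted from 10 mM DMSO stocks (100, 50, 25 µM; 10, 5, 1.25 nM) and applied in triplicate for 48 h at 37 °C, 5% CO2, with DMSO as vehicle. Read-out was 250 µg/mL MTT for 4 h, DMSO solubilization, and A570 with 690 nm reference. Values normalized to DMSO.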

[13] = Cmax in Swiss Webster mouse brain at 40 mg/kg, ip by LC-MS/MS analysis; format: ADME, organism-based; set-up: route intraperitoneal, dose 40 mg/kg; method in brief: as §1
DU-145 [14] = test: Cytotoxicity against human DU-145 cells assessed as reduction in cell viability incubated for 48 hrs by MTT assay; format: functional
Method in brief: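 DU145 cells grown in DMEM with 10% FBS, penicillin/streptomycin and L-glutamine at 37 °C and 5% CO2. Cells seeded at 14 000/well and allowed to adhere 24 h. Compounds diluted from 10 mM DMSO stocks into medium (final 25–100 μM), DMSO vehicle, triplicate wells, 48 h. MTT 250 μg/mL for 4 h, dissolved in DMSO, A570 (ref 690). Normalized to DMSO; three independent experiments.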

[15] = Drug uptake in BALB/c mouse liver at 40 mg/kg, ip measured upto 60 mins by mass spectroscopy analysis; format: ADME, organism-based; conditions: in vivo, 1 h; method in brief: as §4
Histone deacetylase 2 = Histone deacetylase 2 (Homo sapiens, UniProt Q92769); test: Inhibition of recombinant human full-length HDAC2 incubated for 10 mins by Glo-luminescence assay
Chain of Histone deacetylase 2 (Q92769 whole entry): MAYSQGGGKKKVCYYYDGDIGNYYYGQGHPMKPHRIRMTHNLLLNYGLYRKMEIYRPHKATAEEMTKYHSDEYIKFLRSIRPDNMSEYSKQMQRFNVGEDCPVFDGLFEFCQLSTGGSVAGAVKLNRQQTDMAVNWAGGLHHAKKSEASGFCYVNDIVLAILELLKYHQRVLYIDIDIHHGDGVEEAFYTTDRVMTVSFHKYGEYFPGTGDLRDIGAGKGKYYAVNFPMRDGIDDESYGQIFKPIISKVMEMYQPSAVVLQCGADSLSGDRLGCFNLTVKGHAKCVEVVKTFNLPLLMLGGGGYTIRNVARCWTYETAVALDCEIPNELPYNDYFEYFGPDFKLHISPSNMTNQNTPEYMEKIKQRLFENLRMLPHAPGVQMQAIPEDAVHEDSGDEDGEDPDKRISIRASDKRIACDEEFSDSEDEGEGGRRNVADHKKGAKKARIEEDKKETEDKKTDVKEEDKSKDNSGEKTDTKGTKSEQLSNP
Method in brief: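 Compounds were serially diluted and incubated with enzyme for 10 min. HDAC-Glo I/II substrate/developer was then added, and luminescence read after 40 min at 23 °C. IC50 from four-parameter fits from two independent titrations, mean ± SD.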

Question: Which IC50 (Histone deacetylase 3) does the source give for `CC(C)(C)OC(=O)CC(O)/C=C/CCSSCC/C=C/C(O)CC(=O)OC(C)(C)C` (stereo not drawn) here?
Answer: The IC50 was 8 µM.

Question: What about the t1/2 [1] of the same compound?
Answer: The t1/2 was 45.4 min.

Question: What about the Activity (Mus musculus [2]) of the same compound?
Answer: The Activity was “inactive”.

Question: And the k el [3]?
Answer: Its k el is 0.000867 s⁻¹.

Question: And the Activity (Mus musculus [4])?
Answer: Its Activity is “Active”.

Question: What about the inhibition [5] of the same compound?
Answer: The inhibition was “Active”.

Question: And the AUC [6]?
Answer: The AUC was 2019 ng·min/g.

Question: What about the Cmax [7] of the same compound?
Answer: Its Cmax is 530 ng/g.

Question: And the Tmax [8]?
Answer: Its Tmax is 10 min.

Question: And the inhibition [9]?
Answer: Its inhibition is “Dose-Dependent Effect”.

Question: What about the Drug uptake [10] of the same compound?
Answer: The Drug uptake was “Active”.

Question: What about the AUC [11] of the same compound?
Answer: The AUC was 88.1 ng·h/mL.

Question: What about the inhibition at 50 µM (DU-145 [12]) of the same compound?
Answer: The inhibition at 50 µM was 50%.

Question: What about the Cmax [13] of the same compound?
Answer: Its Cmax is 82.5 ng/g.

Question: And the Activity (DU-145 [14])?
Answer: The Activity was “Dose-Dependent Effect”.

Question: What about the CC50 (DU-145 [14]; read-out: LD50 (the source's name)) of the same compound?
Answer: The CC50 was 39 µM.

Question: And the Drug uptake [15]?
Answer: Its Drug uptake is “Active”.

Question: What about the IC50 (Histone deacetylase 2) of the same compound?
Answer: Its IC50 is 100 µM.
